Screening data: PubChem, several laboratories
RAM inhibit: inhibitors of the yeast RAM network. S. cerevisiae dse1pr::URA3 reporter, 5-FOA growth OD615, 2 d; analog-sensitive cbk1-as2 kinase mutant strain. inhibition, % at 50 µM. actives 1.8% (n = 190,000). AID 868;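 active means inhibition above a set limit, 3 SD over mean compound inhibition, cut at about 8.4% in these data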;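 further: inhibition rescues growth on 5-FOA so higher OD means more RAM inhibition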
Arbovirus anti: antivirals against arbovirus infection | arbovirus infection cell-based antiviral screen | inhibition, % at 10 µM | actives 0.37% (n = 200,000) | AID 1251; in the data active means inhibition above about 30%
ABCG2 inh: human ABCG2 inhibition, ABCB1 as counter-screen | IgMXP3 cells, JC-1 efflux, flow cytometry | Q9UNQ0 | inhibition, % at 6.6 µM | actives 0.1% (n = 190,000);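 active means inhibition above 80%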
Target sequence (Q9UNQ0 whole entry, looked up): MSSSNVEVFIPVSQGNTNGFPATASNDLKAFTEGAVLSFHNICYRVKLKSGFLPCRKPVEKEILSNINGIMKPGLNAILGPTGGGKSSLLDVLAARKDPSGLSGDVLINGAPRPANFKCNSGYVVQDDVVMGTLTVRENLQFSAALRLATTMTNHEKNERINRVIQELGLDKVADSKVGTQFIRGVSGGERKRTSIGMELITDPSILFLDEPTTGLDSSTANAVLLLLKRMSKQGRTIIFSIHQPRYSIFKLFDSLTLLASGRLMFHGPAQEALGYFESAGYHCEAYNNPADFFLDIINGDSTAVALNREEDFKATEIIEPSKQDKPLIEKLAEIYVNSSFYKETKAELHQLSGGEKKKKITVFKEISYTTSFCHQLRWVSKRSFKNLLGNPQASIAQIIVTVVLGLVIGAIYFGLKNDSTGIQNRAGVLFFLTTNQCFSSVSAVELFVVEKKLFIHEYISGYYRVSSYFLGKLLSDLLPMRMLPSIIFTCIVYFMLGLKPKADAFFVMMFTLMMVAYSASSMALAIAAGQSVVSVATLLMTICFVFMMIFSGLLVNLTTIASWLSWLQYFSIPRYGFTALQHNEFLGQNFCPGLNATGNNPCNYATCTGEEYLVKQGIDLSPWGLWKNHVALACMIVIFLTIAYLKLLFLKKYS
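Times: 10 min at 25 °C | Test system: Two drug-resistant human cell lines, ABCG2 and ABCB1 | Quantity: 3 million cells/mL final, two lines in 1:1 ratio | Signal: Flow cytometry, 530 nm JC-1 signal | Dosing: Compound at 6.6 µM | Controls: Nicardipine and DMSO wells | Reagent: JC-1 as fluorescent efflux pump substrate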
ABCB1 block: human ABCB1 inhibition, ABCG2 as counter-screen; CCRF-Adr cells, JC-1 efflux, flow cytometry; inhibition, % at 6.6 µM; actives 0.067% (n = 190,000); AID 1326; in the data active means inhibition above about 40%;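 further: higher value means more JC-1 retained so stronger ABCB1 efflux block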
Large screens that a line does not name were inactive. Shown are actives, neighbours in structure and some others; about 2.3% of the full set was active somewhere.

C=CCN(c1cccc(C(F)(F)F)c1)S(=O)(=O)c1cccc(C(=O)OCC(=O)NC(N)=O)c1	RAM inhibit 9.1
O=C(CSc1nc2ccccc2s1)N/N=C/c1ccco1	none
CCCNc1nc2c(c(=O)n(C)c(=O)n2C)n1CCc1ccccc1	none
C=CCSc1nc2c(c(C3CC=CCC3)c1C#N)CCC2 (stereo not drawn)	none
CN(C)S(=O)(=O)c1cc(NC(=O)CN2CCN(c3ccccc3O)CC2)ccc1Cl	none
Cc1c(O)nc(SCC(=O)Nc2ccc3c4c(cccc24)CC3)n(-c2ccc(F)cc2)c1=O	RAM inhibit 9.2
O=C1OC(/C=C/c2ccc(Cl)cc2Cl)=NC/1=C\c1cccs1	RAM inhibit 9.5
O=C(CSc1nc2ccccc2s1)N/N=C/c1ccc(C(=O)O)cc1	RAM inhibit 10.1
O=C(NCCCn1ccnc1)c1cc([N+](=O)[O-])cc([N+](=O)[O-])c1	none
Cc1c(C(=O)NCCSCc2ccc(Cl)cc2Cl)cccc1[N+](=O)[O-]	RAM inhibit 10.8
Cc1cc(/C=c2/sc3nc4ccccc4n3c2=O)c(C)n1-c1ccccn1	none
CCCCOC(=O)c1ccc(NC(=O)CSC2=Nc3ccccc3C3CC=NN23)cc1 (stereo not drawn)	RAM inhibit 8.4
COC(=O)c1ccc(NC(=O)c2ccccc2NS(C)(=O)=O)cc1	Arbovirus anti 51.5
O=S(=O)(Nc1c(S(=O)(=O)c2ccccc2)c2nc3ccccc3nc2n1C1CCCCC1)c1ccccc1	none
CCN1/C(=C/C=C/c2oc3ccc(-c4ccccc4)cc3[n+]2CC)Oc2ccc(-c3ccccc3)cc21	ABCB1 block active (no result: ABCG2 inh)
COc1ccc(/C=C/C(=O)c2ccccc2)cc1COc1ccccc1F	RAM inhibit 10
O=C(CS(=O)(=O)c1cn(Cc2cccc(F)c2)c2ccccc12)N1CCOCC1	RAM inhibit 9.3
CC(C)N(Cc1nc(-c2ccccc2)no1)C(=O)CN(C)S(=O)(=O)c1ccccc1	RAM inhibit 8.7
CCCn1nc(-c2ccccc2)c2nc3ccccc3nc21	RAM inhibit 9.6
O=S(=O)(NC1c2cccc3cccc(c23)C1N1CCNCC1)c1ccc(Cl)cc1 (stereo not drawn)	none
COc1ccc(C(=O)/C=C/c2ccc(OC)c(Cn3nnc4ccccc43)c2)cc1	Arbovirus anti 37
NS(=O)(=O)c1ccc(NC(=S)Nc2ccn(Cc3cccc4ccccc34)n2)cc1	RAM inhibit 9.3
CCO[C@H]1OC(C(=O)N2CCN(C)CC2)=C[C@@H](c2coc3ccccc3c2=O)[C@@H]1CCCO	none
O=C(Nc1ccc(-c2nc3ccccc3[nH]2)cc1)c1ccco1	RAM inhibit 9.5
CC(NC(=O)/C(=C/c1ccc(OC(F)F)cc1)c1ccccc1)c1ccccc1 (stereo not drawn)	RAM inhibit 9.6
O=S(=O)(Nc1ccc(O)c(Sc2nc3ccccc3s2)c1)c1ccc(F)cc1	RAM inhibit 8.9
COCC(C)NC(=O)/C(=C/c1ccccc1)c1ccccc1 (stereo not drawn)	none
Cc1ccccc1/C=C1\CCCc2ccccc2C1=O	none
CN(Cc1cnn(C)c1)Cc1nc(C(c2ccccc2)c2ccccc2)no1	none
Cc1nc(S/C(=C/c2ccc(-c3cccc(Cl)c3)o2)C(=O)O)n[nH]1	Arbovirus anti 33
Cc1cc(N=Nc2ccccc2)c(NCC(O)C(O)C(O)CO)cc1C (stereo not drawn)	RAM inhibit 10
N#Cc1c2n(c3c(=O)[nH]cnc13)CCCC2	none
CC(C)NC(=O)c1sc2nc(-c3cccs3)cc(-c3cccs3)c2c1N	none
CCOC(=O)c1cnc(SC)nc1Oc1cccc(NS(=O)(=O)c2ccccc2)c1	none
Cc1nnc(SC(C)C(=O)Nc2ccc(S(=O)(=O)N3CCCCCC3)cc2)s1 (stereo not drawn)	RAM inhibit 9.2
CCN1CCN(CCCNC(=O)c2cn(CCOC)c(=O)c3c2c2ccccc2n3C)CC1	none
COc1ccc(-n2c(Cc3cccn3C)nnc2SCC(=O)Nc2cccc(Cl)c2)cc1	Arbovirus anti 36
O=C(OCC#CCSc1nc2ccccc2o1)c1cc2ccccc2o1	RAM inhibit 10.5
CCOC(=O)Cc1cnc(NC(=O)c2ccccc2)s1	none
CCNC(=S)N/N=C/c1cccc(/C=N/NC(=S)NCC)c1	RAM inhibit 10.0
Cc1cc(N2CCN(S(=O)(=O)c3ccc(Cl)c(Cl)c3)CC2)c2ccccc2n1	none
CCNC(=S)N/N=C/c1ccc(F)cc1	none
O=C(Nc1cccc(Cl)c1Cl)C1CCN(c2ncccn2)CC1	none
CCOC(=O)c1ccccc1NS(=O)(=O)c1ccc(S(=O)(=O)N2CCCC2)cc1	RAM inhibit 10.2
COc1ccc(C(=O)/C=C/c2ccc(OC3CSC3)cc2)cc1OC	RAM inhibit 8.6
O=C(NCc1ccccc1)c1ccc2c(c1)OCCO2	none
COC(=O)c1[nH]c2ccc(C)cc2c1NS(=O)(=O)c1ccc(F)c(C)c1	none
COc1cccc(/C=c2\sc3nc(-c4cccs4)nn3c2=O)c1OC	none
CCO[C@@H]1OC(C(=O)N2CCCCCCC2)=C[C@H](c2cn(C(C)=O)c3ccccc23)[C@H]1CCCO	none
CC(OC(=O)Cc1ccc(Cl)cc1)C(=O)NCCC1=CCCCC1 (stereo not drawn)	RAM inhibit 9.0
CCc1cccc(OCC(=O)Nc2c[nH]c(=O)[nH]c2=O)c1	none
NC(=O)CSc1nnc(-c2cc(-c3cccs3)nc3ccccc23)o1	none
O=C(O)CCS(=O)(=O)c1cc(Br)cc2c1N(C(=O)C1CC1)CC2	none
CCc1nnc(NS(=O)(=O)c2ccc(NC(=O)c3ccc(Cl)cc3)cc2)s1	none
CCCc1nc2ccc(NC(=O)NCCC(=O)OCC)cc2c(=O)n1Cc1cccc(Cl)c1	RAM inhibit 10.3
CCOC(=O)c1c(NC(=O)CCN2C(=O)c3ccccc3C2=O)sc(C(=O)OC(C)C)c1C	none
O=C(CSc1nc2ccccc2c(=O)n1-c1ccc(F)cc1)NCc1ccco1	none
CSc1ncc(Cl)c(C(=O)C(C#N)c2nc3c(C)cc(C)cc3c(=O)[nH]2)n1 (stereo not drawn)	Arbovirus anti 41.1
CC(=O)C1=NN(c2ccccc2)C2(S1)S/C(=C\c1ccccc1)C(=O)N2c1ccccc1 (stereo not drawn)	none
CSc1nc(-c2ccc(Cl)cc2Cl)[nH]c(=O)c1C#N	Arbovirus anti 42
N#CC1=C(N)NC(SCC(=O)c2ccccc2)=C(C#N)C12CCCC2	RAM inhibit 10.5
CCOc1ccc(N(C)S(=O)(=O)c2ccc3[nH]cc(C(=O)NCC4CCCO4)c(=O)c3c2)cc1 (stereo not drawn)	RAM inhibit 11
Cc1ccccc1-n1c(C)cc(/C=C2/C(=N)N3C(c4ccccc4)=CSC3=NC2=O)c1C	none
c1ccc(Oc2cc(-c3ccccc3)nc(-c3ccccc3)n2)cc1	RAM inhibit 10.0
C=CCN(C(=O)CNC(=O)c1ccco1)C(C(=O)NC1CCCCC1)c1ccccc1 (stereo not drawn)	RAM inhibit 9.2
CCc1cccc(C)c1NC(=O)COC(=O)CNS(=O)(=O)/C=C/c1ccccc1	none
CC1=NOC(=O)/C1=C\c1ccc(-c2cccc(Cl)c2)o1	none
COc1ccc2oc3cc(C)[n+]([O-])c(-c4ccc(Cl)cc4)c3c2c1	Arbovirus anti 44.9
COc1ccc(N2C(=O)N(Cc3cccc(F)c3)c3ccccc3S2(=O)=O)cc1	RAM inhibit 8.8
CCn1c(SCC(=O)Nc2nc3ccccc3s2)nnc1-c1ccc(OC)cc1	RAM inhibit 9.8
